Shown are actives, neighbours in structure and some others; about 2.4% of the full set was active somewhere.
Cneo AK release: Cryptococcus neoformans lysis via adenylate kinase release; lysis activity, % at 15 µM; C. neoformans lysis, adenylate kinase release luminescence, 4 h; normalised: neutral wells 0, clomiphene wells 100; AID 651654; 360,000 compounds, 0.2% hits;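 active means mean lysis activity across replicates of at least 80%, whatever share of replicates individually reach that level; inactive means mean lysis activity below 80%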
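Assay system: Cryptococcus neoformans yeast cells / Dosing: single-point compound dose / Timing: 4 h at 37 °C static, read 1 h later / Measured by: luminescence of released adenylate kinase using an AK detection reagent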
miR122 inh: miR-122 inhibition in Huh7 cells; AID 602342; 340,000 compounds, 0.3% hits; Huh7 miR-122 Renilla luciferase sensor, 48 h; neutral wells = 0, positive control = 100; activation (reporter increase), % at 12.5 µM;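 active means mean replicate activation score at least 90 and every replicate individually at or above 90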;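 further: higher luciferase means less miR-122 activity so hits act as miR-122 inhibitors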
INS-1E GSIS act: primary screen for activators of insulin secretion dependent on glucose, INS-1E cells, GLuc reporter luminescence; INS-1E GLuc reporter insulin secretion, 2-3 h; activation, % at 16.6 µM; 370,000 compounds, 0.61% hits;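 active means lowest replicate activation of at least 40%, so every replicate reaches that level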;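 further: 0% = median of neutral control wells and 100% = median of IBMX positive control wells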
dFosB act: enhances mouse delta FosB homodimer DNA binding; purified delta FosB, TAMRA-CDK5 oligo fluorescence polarization; percent of positive-control signal above neutral wells; activation, % at 25 µM; 340,000 compounds, 0.99% hits; AID 493131;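 active means mean activation above about 17%, with every replicate also reaching it, limit read from the data, passing the limit was not always enough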
Rtt109 HAT inh: blocks Candida albicans Rtt109/Vps75 acetyltransferase activity | Q5AAJ8 | purified Rtt109/Vps75, ThioGlo CoA-SH fluorescence, 4 h | inhibition, % at 34.9 µM | 330,000 compounds, 0.16% hits;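 active means inhibition of at least 50% in every replicate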
Target sequence (Q5AAJ8 whole entry, looked up): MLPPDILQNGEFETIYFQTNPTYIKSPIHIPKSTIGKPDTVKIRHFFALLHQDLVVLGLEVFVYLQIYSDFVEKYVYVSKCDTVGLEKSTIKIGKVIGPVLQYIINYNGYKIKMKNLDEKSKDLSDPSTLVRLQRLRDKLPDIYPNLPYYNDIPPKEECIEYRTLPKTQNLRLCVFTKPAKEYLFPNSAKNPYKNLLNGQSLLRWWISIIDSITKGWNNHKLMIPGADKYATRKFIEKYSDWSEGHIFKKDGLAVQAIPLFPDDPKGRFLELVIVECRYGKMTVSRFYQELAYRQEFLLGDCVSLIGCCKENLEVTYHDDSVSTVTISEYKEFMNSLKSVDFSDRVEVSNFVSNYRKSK
HIV Env fusion: blocks HIV Env-driven cell-cell fusion. 360,000 compounds, 1.1% hits. HeLa-JRFL Env/CEM21 cell fusion, luciferase. inhibition, % at 12.3 µM;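 active means mean replicate inhibition score of at least 50 and every replicate individually at or above 50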;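 further: 0% = plate neutral controls and 100% = maraviroc near 300 nM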
* hit, by the source's call; ? = inconclusive; / = no result given; [ ] = dose if it differs, or a comment.

SMILES | Cneo AK release | miR122 inh | INS-1E GSIS act | dFosB act | Rtt109 HAT inh | HIV Env fusion
O=C(CN(Cc1cccs1)S(=O)(=O)c1ccc(S(=O)(=O)NC2CCCCC2)cc1)Nc1ccccc1 | 2 | 132* | -9 | -1 | -3 | 41
Cn1c(SCc2ccc(Cl)cc2Cl)nc(C(F)(F)F)cc1=O | -1 | -4 | 65* | 0 | 8 | -14
CC1=C(C(=O)OCc2ccccc2)C(c2cccnc2)n2ncnc2N1 (configuration not stated) | / | 1 | / | -2 | 3 | /
COc1ccc(NC(=O)Nc2ccc3c(c2)C(=O)N([C@@H](C)CO)C[C@H](C)[C@H](CN(C)Cc2ccc4c(c2)OCO4)OCCCC[C@H](C)O3)cc1 | 1 | -7[16.7 µM] | -22 | / | / | 83*[16.7 µM]
COc1ccc(CC(=O)Nc2cccc(-c3ccc4nncn4n3)c2)cc1OC | / | / | 2 | 63* | 1 | 11
COc1ccc(CC(=O)NCCc2ccc(OC)c(OC)c2)cc1 | -1 | -11 | 19 | -3 | -1 | 4
C#CCOCCOCCOCCNc1nc(N2CCN(C(=O)[C@H](CCCCN)n3cc([C@@H](N)C(C)CC)nn3)CC2)nc(N2CCN(C(=O)[C@H](Cc3cc4ccccc4[nH]3)n3cc([C@@H](N)CC(C)C)nn3)CC2)n1 (some centres not stated) | 6 | / | / | 34* | 47 | /
CN1CCN(C(=O)C2=C[C@H](C(C)(C)C)C[C@H](OCc3ccc(CO)cc3)O2)CC1 | 4 | / | / | / | / | 10[16.7 µM]
CN(C)C(=O)C[C@H]1C=C[C@H](NC(=O)C2CCC2)[C@H](CO)O1 | -1 | / | 10 | / | / | -64[16.7 µM]
CN(C)c1ccc(CC(=O)N2CCCCC2c2cc(C(=O)Nc3ccccc3Cl)no2)cc1 (configuration not stated) | -2 | -6 | 45* | / | / | 11
CN(CCO)c1cc(Sc2nc3ccccc3s2)c2nonc2c1[N+](=O)[O-] | 3 | 0 | 164* | -9 | -1 | /
CC(=O)N1CC2(C1)[C@H](c1ccc(-c3ccc(F)cc3)cc1)[C@H](CO)N2C(C)=O | / | / | -13 | / | / | /
O=C(C[C@H]1C[C@@H]2c3cc(NC(=O)c4cccnc4)ccc3O[C@@H]2[C@@H](CO)O1)NCC(F)(F)F | -2 | 4[16.7 µM] | 1 | / | / | -8[16.7 µM]
O=C(CCCSc1nc2ccccc2[nH]1)N1CCN(c2ccccc2)CC1 | -4 | -3 | / | -2 | 22 | 30
C=CCN([C@@H](CC(C)C)C(=O)OC)S(=O)(=O)N(CC=C)[C@@H](CC(C)C)C(=O)OC | -1 | / | -7 | -6 | 2 | 81*
Cc1cc(S(=O)(=O)NCCN(C)C)c(C)s1 | -3 | 2 | / | -4 | 1 | -45
CCn1c(SC(C)C(=O)NCC2CCCO2)nc2scc(-c3ccccc3)c2c1=O (configuration not stated) | / | / | 15 | -8 | 4 | -3
CCNc1ccc(C(=O)OCC(=O)NCc2ccccc2Cl)cc1[N+](=O)[O-] | / | / | 59* | ? | 4 | 9
C=CCn1c(SCC(=O)Nc2ccc(-c3nc4ccc(C)cc4s3)cc2)nnc1-c1ccccc1 | -6 | -4 | 122* | -4 | 0 | /
O=C(c1ccc2c3c(cccc13)CC2)C1CCCN(C(=O)c2ccc(=O)[nH]c2)C1 (configuration not stated) | / | / | -5 | -7 | -13 | 21
Nc1ncnc2c(C3OC(CO)C(O)C3O)scc12 (configuration not stated) | / | 3 | -18 | -2 | 0 | 109*
C[C@H](CO)N1C[C@H](C)[C@@H](CN(C)Cc2ccc(C(=O)Nc3ccccc3N)cc2)Oc2ccc(NC(=O)C3CC3)cc2CC1=O | 3 | 8[16.7 µM] | -4 | / | / | 14[16.7 µM]
CN1CCN(S(=O)(=O)c2cccc(C(=O)N(Cc3ccccc3)c3ccccc3)c2)CC1 | 0 | 34 | -13 | -3 | 56* | 11
CN1C(=O)c2cc(NC(=O)c3cccc(Cl)c3)ccc2OC[C@@H]2O[C@H](CC(=O)NC3CCCCC3)CC[C@@H]21 | 43 | -21[16.7 µM] | -1 | / | / | 57*[16.7 µM]
Cn1c(=O)c2cc(S(=O)(=O)NCCC(=O)NCCC3=CCCCC3)ccc2n(C)c1=O | -2 | 103* | / | -11 | 2 | /
SMILES | Cneo AK release | miR122 inh | INS-1E GSIS act | dFosB act | Rtt109 HAT inh | HIV Env fusion
COc1ccc(/C=C2\SC(=O)N(CC(=O)Nc3cccnc3)C2=O)cc1OC | -1 | 8 | 16 | -1 | 2 | -3
CCN(CC(=O)Nc1cc(Cl)ccc1C)C(=O)C1CCN(c2ncnc3sc(C)c(C)c23)CC1 | 1 | -11 | / | / | / | 61*
CCCNC(=O)N1[C@H](CO)[C@@H](c2ccc(C3=CCCC3)cc2)[C@@H]1CN(C)C(C)=O | 87* | -7[16.7 µM] | -3 | / | / | /
O=C(CC1CC1)N1[C@@H](CO)[C@@H]2c3ccccc3N(S(=O)(=O)c3ccc(F)cc3)C[C@@H]21 | -6 | 3[16.7 µM] | 3 | / | / | /
O=C(Nc1ccc(F)cc1)N1C[C@@H]2N[C@H](C1)C2c1ccc(/C=C/c2ccccc2)cc1 (some centres not stated) | / | / | -17 | / | / | /
COc1cc2c(cc1OC)C(=O)N1[C@H]3c4ccccc4OC[C@@H]3[C@H](c3ccccc3)[C@]1(C)C(=O)N2 | -5 | / | -25 | 4 | 5 | 66*

Assay outcomes: PubChem BioAssay, Broad Institute
